Experimental data reported in ChEMBL document CHEMBL1134692, “QSAR study on the contribution of log P and E(s) to the in vitro antiprotozoal activity of glutathione derivatives” (J Med Chem, 2001).
pEC50: −log10 of the molar value.

Test system: not listed separately
Experiment: Relative toxicity was evaluated as ED50 for KB cell line to that of ED50 for T.B. brucei
Assay type: organism-based
Details: trypanosoma brucei brucei, KB cells versus Trypanosoma brucei brucei; read-out: Relative toxicity; call rule not given here
In short: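 Ratio of ED50 against KB cells to ED50 against T. b. brucei bloodstream forms, each from the 3-day Alamar Blue assays.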

SMILES | selectivity ratio
O=C(CCC(NC(=O)OCc1ccccc1)C(=O)OC1CCCCC1)NC(CSc1ccc([N+](=O)[O-])cc1[N+](=O)[O-])C(=O)NCC(=O)OC1CCCCC1 (stereo not given) | 243

Test system: Trypanosoma brucei brucei
Experiment: Inhibitory activity against Trypanosoma brucei
Assay type: functional
Details: read-out: ED50 (the source's name)
In short: (§1)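 T. b. brucei S427 bloodstream trypomastigotes kept in HMI-18 with 20% heat-inactivated FCS at 37 °C, 5% CO2. Parasites at 2 × 10^5/mL were mixed 1:1 with compound, run in triplicate as a 3-fold dilution series from 30 μM top. Incubated 3 days at 37 °C; Alamar Blue read-out on day 3 gave ED50. Pentamidine positive control.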

pEC50 | SMILES
4.70 | CCC(C)OC(=O)CNC(=O)C(CSc1ccc([N+](=O)[O-])cc1[N+](=O)[O-])NC(=O)CCC(NC(=O)OCc1ccccc1)C(=O)O (stereo not given)
6.68 | O=C(CCC(NC(=O)OCc1ccccc1)C(=O)OC1CCCCC1)NC(CSc1ccc([N+](=O)[O-])cc1[N+](=O)[O-])C(=O)NCC(=O)OC1CCCCC1 (stereo not given)

Test system: Leishmania donovani
Experiment: Inhibitory activity against Leishmania donovani
Assay type: functional
Details: read-out: ED50 (the source's name)
In short: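 Starch-elicited peritoneal macrophages from female CD1 mice were plated at 4 × 10^4/well in RPMI-1640 with 10% HIFCS. After 24 h they were infected at 10:1 with L. donovani amastigotes (MHOM/ET/67/L82, hamster-passaged). Drug was given as a 3-fold dilution series in quadruplicate for 5 days. Activity was scored as the percentage of macrophages cleared of amastigotes. Sodium stibogluconate control.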

pEC50 | SMILES
< 4.52 | CCOC(=O)CNC(=O)C(CSc1ccc([N+](=O)[O-])cc1[N+](=O)[O-])NC(=O)CCC(NC(=O)OCc1ccccc1)C(=O)O (stereo not given)
< 4.52 | COC(=O)CNC(=O)C(CSc1ccc([N+](=O)[O-])cc1[N+](=O)[O-])NC(=O)CCC(NC(=O)OCc1ccccc1)C(=O)O (stereo not given)
4.70 | CCC(C)OC(=O)CNC(=O)C(CSc1ccc([N+](=O)[O-])cc1[N+](=O)[O-])NC(=O)CCC(NC(=O)OCc1ccccc1)C(=O)O (stereo not given)
< 4.52 | CCCOC(=O)CNC(=O)C(CSc1ccc([N+](=O)[O-])cc1[N+](=O)[O-])NC(=O)CCC(NC(=O)OCc1ccccc1)C(=O)O (stereo not given)

Test system: not listed separately
Experiment: Evaluated for its inhibitory activity against KB cells
Assay type: functional
Details: Homo sapiens, read-out: ED50 (the source's name)
In short: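 KB cells (human oral pharyngeal carcinoma) grown in RPMI with 10% calf foetal serum at 37 °C, 5% CO2 in humidified air. Exposed to compound for 3 days under the same conditions, then viability read by Alamar Blue assay; ED50 reported.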

pEC50 | SMILES
4.29 | O=C(CCC(NC(=O)OCc1ccccc1)C(=O)OC1CCCCC1)NC(CSc1ccc([N+](=O)[O-])cc1[N+](=O)[O-])C(=O)NCC(=O)OC1CCCCC1 (stereo not given)

Test system: Trypanosoma brucei brucei
Experiment: Compound was evaluated for its inhibitory activity against Trypanosoma brucei; NA= not active at 30 umol
Assay type: functional, organism-based
Details: not given
In short: as §1

SMILES | NA
CC(C)OC(=O)CNC(=O)C(CSc1ccc([N+](=O)[O-])cc1[N+](=O)[O-])NC(=O)CCC(NC(=O)OCc1ccccc1)C(=O)O (stereo not given) | not active at 30 umol
CCCOC(=O)CNC(=O)C(CSc1ccc([N+](=O)[O-])cc1[N+](=O)[O-])NC(=O)CCC(NC(=O)OCc1ccccc1)C(=O)O (stereo not given) | not active at 30 umol

Test system: not listed separately
Experiment: Partition coefficient (logP)
Assay type: physicochemical
Details: octanol/water

logP | SMILES
1.82 | CCOC(=O)CNC(=O)C(CSc1ccc([N+](=O)[O-])cc1[N+](=O)[O-])NC(=O)CCC(NC(=O)OCc1ccccc1)C(=O)O (stereo not given)
2.23 | CC(C)OC(=O)CNC(=O)C(CSc1ccc([N+](=O)[O-])cc1[N+](=O)[O-])NC(=O)CCC(NC(=O)OCc1ccccc1)C(=O)O (stereo not given)
1.32 | COC(=O)CNC(=O)C(CSc1ccc([N+](=O)[O-])cc1[N+](=O)[O-])NC(=O)CCC(NC(=O)OCc1ccccc1)C(=O)O (stereo not given)
2.72 | CCC(C)OC(=O)CNC(=O)C(CSc1ccc([N+](=O)[O-])cc1[N+](=O)[O-])NC(=O)CCC(NC(=O)OCc1ccccc1)C(=O)O (stereo not given)
2.31 | CCCOC(=O)CNC(=O)C(CSc1ccc([N+](=O)[O-])cc1[N+](=O)[O-])NC(=O)CCC(NC(=O)OCc1ccccc1)C(=O)O (stereo not given)
6.65 | O=C(CCC(NC(=O)OCc1ccccc1)C(=O)OC1CCCCC1)NC(CSc1ccc([N+](=O)[O-])cc1[N+](=O)[O-])C(=O)NCC(=O)OC1CCCCC1 (stereo not given)
6.87 | CCCC(CC)OC(=O)CNC(=O)C(CSc1ccc([N+](=O)[O-])cc1[N+](=O)[O-])NC(=O)CCC(NC(=O)OCc1ccccc1)C(=O)OC(CC)CCC (stereo not given)

Test system: Trypanosoma cruzi
Experiment: Evaluated for its inhibitory activity against Trypanosoma cruzi; NA= not active at 30 umol
Assay type: functional, organism-based
Details: not given
In short: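 Starch-elicited female CD1 mouse peritoneal macrophages (4 × 10^4/well, RPMI-1640, 10% HIFCS) were infected after 24 h at 5:1 with T. cruzi Y trypomastigotes derived from MDCK cultures. Drug was applied as a 3-fold dilution series in quadruplicate for 3 days. Activity was the percentage of macrophages cleared of amastigotes. Nifurtimox control.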

SMILES | Activity against T. cruzi
CC(C)OC(=O)CNC(=O)C(CSc1ccc([N+](=O)[O-])cc1[N+](=O)[O-])NC(=O)CCC(NC(=O)OCc1ccccc1)C(=O)O (stereo not given) | not active at 30 umol
CCC(C)OC(=O)CNC(=O)C(CSc1ccc([N+](=O)[O-])cc1[N+](=O)[O-])NC(=O)CCC(NC(=O)OCc1ccccc1)C(=O)O (stereo not given) | not active at 30 umol
CCCOC(=O)CNC(=O)C(CSc1ccc([N+](=O)[O-])cc1[N+](=O)[O-])NC(=O)CCC(NC(=O)OCc1ccccc1)C(=O)O (stereo not given) | not active at 30 umol
